Assay results taken from ChEMBL document CHEMBL1255259, “Phosphorothioate-modified oligodeoxynucleotides inhibit human cytomegalovirus replication by blocking virus entry” (Antimicrob Agents Chemother, 2008).
Active and inactive are the calls of the source. The rule behind the calls is not given here.

Columns and labels:
Human betaherpesvirus 5 [1] = test: Antimicrobial activity against Human cytomegalovirus TB40 expressing EGPF tagged UL32 infected in HELF assessed as inhibition of inhibition of viral adsorption at 0.1 uM after 2 hrs by fluorescence microscopy; type: functional, organism-based
Method in brief: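 Prechilled HELF on coverslips exposed to ODN (0.1 μM) or heparin (30 μg/ml) 1 h at 4°C, then infected with HCMV TB40 UL32-EGFP (MOI 20) 2 h at 4°C to permit attachment only. Washed in ice-cold PBS, fixed in 4% formaldehyde, propidium iodide counterstain; green virions imaged by confocal fluorescence microscopy. Done twice.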

Human betaherpesvirus 5 [2] = test: Antimicrobial activity against Human cytomegalovirus AD169 infected in compound pretreated HELF assessed as inhibition of viral replication measured after 6 days post-infection; type: functional, organism-based; conditions: Human betaherpesvirus 5, AD169, HELF
Method in brief: (§1)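 HELF pretreated with ODN 1 h before infection with HCMV AD169 (MOI 1); ODN kept in medium after 2 h adsorption at 37°C. At 6 days p.i., cells plus supernatants sonicated and titrated by plaque assay on HELF; plaques counted microscopically, expressed as PFU/ml (log10) or % of control. IC50/IC90 by linear regression; duplicate wells, three independent experiments, means ± SD.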

Human betaherpesvirus 5 [3] = test: Antimicrobial activity against Human cytomegalovirus AD169 infected in compound pretreated HELF assessed as expression of immediate early 1 protein by immunoblotting; type: functional, organism-based
Method in brief: (§2)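 HELF pretreated with ODN (1 μM) 1 h before and during infection with HCMV AD169 (MOI 1). Whole-cell extracts taken at set times p.i., run on 8% SDS-PAGE (50 μg protein/lane), immunoblotted with MAbs to IE1/IE2, UL44 (early) or UL99 (late); actin as loading control.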

[4] = system: Vesicular stomatitis Indiana virus; test: Antimicrobial activity against Vesicular stomatitis Indiana virus infected in compound pretreated HELF assessed as inhibition of viral replication; type: functional, organism-based
Method in brief: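 HELFs exposed to ODN (0.1 or 1 μM) for 1 h, then infected with VSV serotype Indiana at MOI 1 (2 h adsorption, 37°C). ODN kept in the medium until 48 h p.i. Cells and supernatants were pooled, sonicated and titrated by plaque assay on HELFs. Data are means ± standard deviations of three independent experiments, duplicate wells.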

Human betaherpesvirus 5 [5] = test: Antimicrobial activity against Human cytomegalovirus AD169 infected in 0.1 uM compound pretreated HELF assessed as viral DNA accumulation measured after 48 hrs post-infection by RT-PCR; type: functional, organism-based
Method in brief: (§3)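 HELF treated with ODN (0.1 μM), then infected with HCMV AD169 (MOI 5). Total genomic DNA collected at 4 and 48 h p.i.; 15 ng analysed by TaqMan real-time PCR for IE1 (50 cycles, 95°C 15 s / 62°C 1 min). Copies normalized to 18S rRNA gene against plasmid standard curve. Means ± SD, three experiments.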

Human betaherpesvirus 5 [6] = test: Antimicrobial activity against Human cytomegalovirus AD169 infected in compound pretreated HELF measured as immediate early 1 mRNA level by RT-PCR; type: functional, organism-based
Human betaherpesvirus 5 [7] = test: Antimicrobial activity against 0.1 uM compound pretreated Human cytomegalovirus AD169 infected in HELF assessed as reduction in viral titer at 4 degC; type: functional, organism-based
Method in brief: (§4)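 HCMV AD169 (10^4 PFU) incubated with ODN at 0.1 μM at 4 or 37°C for various times; samples then diluted to bring ODN below an antivirally active level; residual infectivity titrated by plaque assay on HELF. Means ± SD of three independent experiments.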

Human alphaherpesvirus 1 [8] = test: Antimicrobial activity against Human herpesvirus 1 infected in compound pretreated HELF assessed as inhibition of viral replication at 1 uM; type: functional, organism-based
Method in brief: (§5)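 HELF pretreated with ODN (0.1 or 1 μM) 1 h before infection with a clinical HSV-1 isolate at MOI 0.1; ODN kept in medium after 2 h adsorption. Harvest at 48 h p.i., sonication, plaque titration on Vero cells. Means ± SD of three independent experiments.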

Human betaherpesvirus 5 [9] = test: Antimicrobial activity against Human cytomegalovirus isolate AL1 infected in compound pretreated HELF assessed as inhibition of viral replication; type: functional, organism-based; conditions: Human betaherpesvirus 5, isolate AL1, HELF
Method in brief: (§6)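 HELF pretreated 1 h with ODN, infected with clinical HCMV isolate (VR1814 or AL1, HUVEC-propagated) at MOI 1; ODN kept after 2 h adsorption. At 6 days p.i., yield titrated on HELF; IC50 from concentration–plaque reduction plot.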

Human betaherpesvirus 5 [10] = test: Antimicrobial activity against Human cytomegalovirus isolate 1814 infected in compound pretreated HELF assessed as inhibition of viral replication; type: functional, organism-based; conditions: Human betaherpesvirus 5, isolate 1814, HELF; method in brief: as §6
Human betaherpesvirus 5 [11] = test: Antimicrobial activity against Human cytomegalovirus AD169 infected in HELF assessed as inhibition of viral replication at 0.1 uM measured after 6 days post-infection; type: functional, organism-based
Human betaherpesvirus 5 [12] = test: Antimicrobial activity against Human cytomegalovirus AD169 infected in compound pretreated HELF assessed as expression of late protein by immunoblotting; type: functional, organism-based; method in brief: as §2
[13] = Antimicrobial activity against Murine cytomegalovirus (strain Smith) infected in compound pretreated mouse NIH 3T3 cells assessed as inhibition of viral replication; type: functional, cell-based; conditions: Murid betaherpesvirus 1, NIH3T3
Method in brief: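 NIH 3T3 pretreated 1 h with ODN, infected with MCMV Smith (MOI 1); ODN kept after 2 h adsorption at 37°C. Harvest at 6 days p.i., sonication, plaque assay on NIH 3T3; IC50 from plaque reduction. Means ± SD, three experiments.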

Human betaherpesvirus 5 [14] = test: Antimicrobial activity against Human cytomegalovirus AD169 infected in 0.1 uM compound pretreated HELF assessed as viral DNA accumulation measured after 4 hrs post-infection by RT-PCR; type: functional, organism-based; method in brief: as §3
unidentified adenovirus = test: Antimicrobial activity against unidentified adenovirus infected in compound pretreated HELF assessed as inhibition of viral replication; type: functional, organism-based
Method in brief: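 HELF pretreated 1 h with ODN (0.1 or 1 μM), infected with an adenovirus clinical isolate (MOI 1); ODN kept after 2 h adsorption. Harvest at 4 days p.i., sonication, plaque titration on HELF. Means ± SD, three experiments.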

Human betaherpesvirus 5 [15] = test: Antimicrobial activity against Human cytomegalovirus AD169 infected in 0.1 uM compound pretreated HELF assessed as inhibition of viral replication measured after 6 days post-infection; type: functional, organism-based; method in brief: as §1
[16] = Cytotoxicity against HELF assessed as cell viability after 6 days by MTT assay; type: cell-based; conditions: human, HELF cells
Method in brief: (§7)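 HELF exposed to rising ODN concentrations (up to 10 μM) for 6 days; viable cells measured by MTT. CC50 taken as concentration that cuts viability to 50%.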

Human alphaherpesvirus 1 [17] = test: Antimicrobial activity against Human herpesvirus 1 infected in compound pretreated HELF assessed as inhibition of viral replication at 0.1 uM; type: functional, organism-based; method in brief: as §5
[18] = Cytotoxicity against HELF assessed as cell viability by MTT assay after 6 days at <=10 uM; type: cell-based; conditions: human, 144 h; method in brief: as §7
Human betaherpesvirus 5 [19] = test: Antimicrobial activity against Human cytomegalovirus AD169 infected in 1 uM compound pretreated HELF assessed as inhibition of viral replication measured after 6 days post-infection; type: functional, organism-based; method in brief: as §1
Human betaherpesvirus 5 [20] = test: Antimicrobial activity against Human cytomegalovirus isolate 1814 infected in compound pretreated HUVEC assessed as inhibition of viral replication; type: functional, organism-based; conditions: Human betaherpesvirus 5, isolate 1814, HUVEC
Method in brief: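 HUVEC (passages 2–6, EGM-2 with 2% FBS) pretreated 1 h with ODN and infected with HCMV VR1814 at MOI 1; ODN maintained after 2 h adsorption. Yield at 6 days p.i. titrated on HELF; IC50 from concentration-dependent plaque reduction.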

Human betaherpesvirus 5 [21] = test: Antimicrobial activity against Human herpesvirus 5 strain AD169 infected in HELF assessed as pp65 nuclear localization at 0.1 uM after 2 hrs […]; type: functional, organism-based
Human betaherpesvirus 5 [22] = test: Antimicrobial activity against Human cytomegalovirus AD169 infected in compound pretreated HELF measured as immediate early 2 mRNA level by RT-PCR; type: functional, organism-based
Human betaherpesvirus 5 [23] = test: Antimicrobial activity against 0.1 uM compound pretreated Human cytomegalovirus AD169 infected in HELF assessed as reduction in viral titer 37 degC; type: functional, organism-based; method in brief: as §4
Human betaherpesvirus 5 [24] = test: Antimicrobial activity against Human cytomegalovirus AD169 infected in compound pretreated HELF assessed as expression of early protein by immunoblotting; type: functional, organism-based; method in brief: as §2
Human betaherpesvirus 5 [25] = test: Antimicrobial activity against Human cytomegalovirus AD169 infected in compound pretreated HELF assessed as expression of immediate early 2 protein by immunoblotting; type: functional, organism-based; method in brief: as §2
Human betaherpesvirus 5 [26] = test: Antimicrobial activity against Human cytomegalovirus AD169 infected in HELF assessed as inhibition of viral replication at 1 uM measured after 6 days post-infection; type: functional, organism-based

Cc1cn([C@H]2C[C@H](OP(O)(O)=S)[C@@H](COP(O)(=S)O[C@H]3C[C@H](n4cc(C)c(=O)[nH]c4=O)O[C@@H]3COP(O)(=S)O[C@H]3[C@@H](O)[C@H](n4cnc5c(=O)[nH]c(N)nc54)O[C@@H]3COP(O)(=S)O[C@H]3[C@@H](O)[C@H](n4ccc(N)nc4=O)O[C@@H]3COP(O)(=S)O[C@H]3C[C@H](n4cc(C)c(=O)[nH]c4=O)O[C@@H]3COP(O)(=S)O[C@H]3[C@@H](O)[C@H](n4cnc5c(=O)[nH]c(N)nc54)O[C@@H]3COP(O)(=S)O[C@H]3C[C@H](n4cc(C)c(=O)[nH]c4=O)O[C@@H]3COP(O)(=S)O[C@H]3C[C@H](n4cc(C)c(=O)[nH]c4=O)O[C@@H]3COP(O)(=S)O[C@H]3C[C@H](n4cc(C)c(=O)[nH]c4=O)O[C@@H]3COP(O)(=S)O[C@H]3C[C@H](n4cc(C)c(=O)[nH]c4=O)O[C@@H]3COP(O)(=S)O[C@H]3[C@@H](O)[C@H](n4cnc5c(=O)[nH]c(N)nc54)O[C@@H]3COP(O)(=S)O[C@H]3[C@@H](O)[C@H](n4ccc(N)nc4=O)O[C@@H]3COP(O)(=S)O[C@H]3C[C@H](n4cc(C)c(=O)[nH]c4=O)O[C@@H]3COP(O)(=S)O[C@H]3[C@@H](O)[C@H](n4cnc5c(=O)[nH]c(N)nc54)O[C@@H]3COP(O)(=S)O[C@H]3C[C@H](n4cc(C)c(=O)[nH]c4=O)O[C@@H]3COP(O)(=S)O[C@H]3C[C@H](n4cc(C)c(=O)[nH]c4=O)O[C@@H]3COP(O)(=S)O[C@H]3C[C@H](n4cc(C)c(=O)[nH]c4=O)O[C@@H]3COP(O)(=S)O[C@H]3C[C@H](n4cc(C)c(=O)[nH]c4=O)O[C@@H]3COP(O)(=S)O[C@H]3[C@@H](O)[C@H](n4cnc5c(=O)[nH]c(N)nc54)O[C@@H]3COP(O)(=S)O[C@H]3[C@@H](O)[C@H](n4ccc(N)nc4=O)O[C@@H]3COP(O)(=S)O[C@H]3C[C@H](n4cc(C)c(=O)[nH]c4=O)O[C@@H]3COP(O)(=S)O[C@H]3[C@@H](O)[C@H](n4cnc5c(=O)[nH]c(N)nc54)O[C@@H]3COP(O)(=S)O[C@H]3[C@@H](O)[C@H](n4ccc(N)nc4=O)O[C@@H]3COP(O)(=S)O[C@H]3C[C@H](n4cc(C)c(=O)[nH]c4=O)O[C@@H]3CO)O2)c(=O)[nH]c1=O (stereo partly drawn)
inhibition (Human betaherpesvirus 5 [1]): inactive
IC50 (Human betaherpesvirus 5 [2]): 0.02 µM
IC90 (Human betaherpesvirus 5 [2]): 0.065 µM
inhibition (Human betaherpesvirus 5 [3]): Active
inhibition [4]: inactive
inhibition (Human betaherpesvirus 5 [5]): Active
inhibition (Human betaherpesvirus 5 [6]): Active
inhibition (Human betaherpesvirus 5 [7]): inactive
inhibition (Human alphaherpesvirus 1 [8]): inactive
IC50 (Human betaherpesvirus 5 [9]): 0.044 µM
IC50 (Human betaherpesvirus 5 [10]): 0.038 µM
inhibition (Human betaherpesvirus 5 [11]): inactive
inhibition (Human betaherpesvirus 5 [12]): Active
IC50 [13]: 0.05 µM
inhibition (Human betaherpesvirus 5 [14]): Active
inhibition (unidentified adenovirus): inactive
inhibition (Human betaherpesvirus 5 [15]): Active
CC50 at 144 h [16]: > 10 µM
inhibition (Human alphaherpesvirus 1 [17]): inactive
Activity [18]: Non-toxic
inhibition (Human betaherpesvirus 5 [19]): Active
IC50 (Human betaherpesvirus 5 [20]): 0.025 µM
inhibition (Human betaherpesvirus 5 [21]): Active
inhibition (Human betaherpesvirus 5 [22]): Active
inhibition (Human betaherpesvirus 5 [23]): inactive
inhibition (Human betaherpesvirus 5 [24]): Active
inhibition (Human betaherpesvirus 5 [25]): Active
inhibition (Human betaherpesvirus 5 [26]): inactive
